Experiments:
Format in all cases: biochemical
[1] = target: T1, meprin α (Homo sapiens, UniProt Q16819); test: Meprin α HTS FRET assay, dose response; conditions: read-out: IC50 Meprin α; selectivity testing; n = 3 Mean ± SD
T1 sequence (Q16819 66-653 limits assumed): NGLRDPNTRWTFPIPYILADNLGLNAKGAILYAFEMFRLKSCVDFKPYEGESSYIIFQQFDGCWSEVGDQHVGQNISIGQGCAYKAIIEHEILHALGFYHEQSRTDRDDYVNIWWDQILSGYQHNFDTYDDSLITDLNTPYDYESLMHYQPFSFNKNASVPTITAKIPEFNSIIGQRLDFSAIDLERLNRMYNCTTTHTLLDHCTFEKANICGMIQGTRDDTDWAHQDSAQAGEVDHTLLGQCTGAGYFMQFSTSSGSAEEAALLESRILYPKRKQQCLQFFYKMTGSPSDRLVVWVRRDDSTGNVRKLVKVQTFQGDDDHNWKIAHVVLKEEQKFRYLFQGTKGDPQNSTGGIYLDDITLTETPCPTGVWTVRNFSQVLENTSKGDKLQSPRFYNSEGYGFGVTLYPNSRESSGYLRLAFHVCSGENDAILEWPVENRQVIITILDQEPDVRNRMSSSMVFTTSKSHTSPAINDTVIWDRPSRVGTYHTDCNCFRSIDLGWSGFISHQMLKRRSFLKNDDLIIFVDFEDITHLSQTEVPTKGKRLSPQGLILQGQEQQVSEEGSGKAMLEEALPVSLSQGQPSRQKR
Outline: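 Recombinant human Strep-tagged meprin α was expressed in baculovirus-infected BTI-TN-5B1-4 cells, trypsin-activated, then freed of trypsin. It was used as a 2x solution at 2.6 nM in 50 mM Hepes, 0.01% Brij-35, pH 7.5. Test compound was pre-incubated 30 min at RT, then 2x (MCA)-YVADAPK-(K-ε-DNP) at 20 μM was added for 1 h at RT. Read at ex 324/em 393 nm. 3-fold dilutions in quadruplicate; 4-parameter fit; 0.1% or 1.0% DMSO.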

[2] = target: MMP-8 (Homo sapiens, UniProt P22894); test: Selectivity testing against zinc metalloproteases: MMP-8; conditions: read-out: IC50 MMP-8; n = 3 Mean ± SD
[3] = target: MMP-14 (Homo sapiens, UniProt P50281); test: Selectivity testing against zinc metalloproteases: MMP-14; conditions: read-out: IC50 MMP-14; n = 3 Mean ± SD
[4] = target: ADAM17 (Homo sapiens, UniProt P78536); test: Selectivity testing against zinc metalloproteases: ADAM17; conditions: read-out: IC50 ADAM17; n = 3 Mean ± SD
ADAM17, sequence (P78536 215-824, species assumed): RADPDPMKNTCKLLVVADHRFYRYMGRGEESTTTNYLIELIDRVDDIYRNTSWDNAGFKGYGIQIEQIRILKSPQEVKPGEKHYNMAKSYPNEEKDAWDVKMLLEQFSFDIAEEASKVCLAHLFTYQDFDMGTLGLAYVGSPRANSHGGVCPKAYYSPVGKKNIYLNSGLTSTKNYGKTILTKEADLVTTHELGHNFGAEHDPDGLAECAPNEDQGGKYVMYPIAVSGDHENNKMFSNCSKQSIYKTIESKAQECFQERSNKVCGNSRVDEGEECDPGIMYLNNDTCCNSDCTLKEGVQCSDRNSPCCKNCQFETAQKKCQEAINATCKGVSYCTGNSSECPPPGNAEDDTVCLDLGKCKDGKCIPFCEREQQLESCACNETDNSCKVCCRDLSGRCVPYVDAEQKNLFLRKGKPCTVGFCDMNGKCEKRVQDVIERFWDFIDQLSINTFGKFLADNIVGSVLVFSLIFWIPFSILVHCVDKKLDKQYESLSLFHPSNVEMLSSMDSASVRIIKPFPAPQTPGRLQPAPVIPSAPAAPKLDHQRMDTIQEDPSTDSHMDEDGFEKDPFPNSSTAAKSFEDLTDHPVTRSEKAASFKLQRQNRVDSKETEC

MMP-8, sequence (P22894 101-467, species assumed): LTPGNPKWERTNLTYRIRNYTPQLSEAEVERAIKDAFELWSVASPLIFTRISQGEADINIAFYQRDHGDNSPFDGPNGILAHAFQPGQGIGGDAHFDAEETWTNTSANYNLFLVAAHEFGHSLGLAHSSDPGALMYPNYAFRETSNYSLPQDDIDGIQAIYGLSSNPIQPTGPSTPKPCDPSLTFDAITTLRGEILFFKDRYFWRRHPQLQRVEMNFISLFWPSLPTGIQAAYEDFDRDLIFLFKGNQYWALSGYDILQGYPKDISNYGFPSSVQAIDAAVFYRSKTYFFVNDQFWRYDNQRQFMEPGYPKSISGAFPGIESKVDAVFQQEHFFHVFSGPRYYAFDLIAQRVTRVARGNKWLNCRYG

Q: How did the IC50 [1] turn out when O=C(Nc1cc(C(=O)Nc2ccc(S(=O)(=O)O)cc2S(=O)(=O)O)cc(C(=O)Nc2ccc(S(=O)(=O)O)cc2S(=O)(=O)O)c1)Nc1cc(C(=O)Nc2ccc(S(=O)(=O)O)cc2S(=O)(=O)O)cc(C(=O)Nc2ccc(S(=O)(=O)O)cc2S(=O)(=O)O)c1 [NF449, 4,4′,4″,4‴-[Carbonyl-bis[imino-5,1,3-benzenetriylbis-(carbonyl-imino)]]tetrakis(benzene-1,3-disulfonic acid)] was run?
A: The IC50 was > 100 µM.

Q: And the IC50 [2]?
A: Its IC50 is 1 ± 0.1 µM.

Q: And the IC50 [3]?
A: Its IC50 is 18 ± 1.5 µM.

Q: And the IC50 [4]?
A: Its IC50 is 4.6 ± 0.3 µM.
